Active and inactive are the calls of the source. No cut-off for these calls is given here.
Experiments:
[1] = biological target: T1, Nuclear factor erythroid 2-related factor 2 (Mus musculus) (UniProt Q60795); experiment: Activation of Nrf2/ARE in E15 stage mouse primary cortical neurons at 6.25 to 50 uM after 48 hrs by human placental alkaline phosphatase reporter gene assay; format: cell-based; details: Cerebral cortex neuron
T1 sequence (whole entry): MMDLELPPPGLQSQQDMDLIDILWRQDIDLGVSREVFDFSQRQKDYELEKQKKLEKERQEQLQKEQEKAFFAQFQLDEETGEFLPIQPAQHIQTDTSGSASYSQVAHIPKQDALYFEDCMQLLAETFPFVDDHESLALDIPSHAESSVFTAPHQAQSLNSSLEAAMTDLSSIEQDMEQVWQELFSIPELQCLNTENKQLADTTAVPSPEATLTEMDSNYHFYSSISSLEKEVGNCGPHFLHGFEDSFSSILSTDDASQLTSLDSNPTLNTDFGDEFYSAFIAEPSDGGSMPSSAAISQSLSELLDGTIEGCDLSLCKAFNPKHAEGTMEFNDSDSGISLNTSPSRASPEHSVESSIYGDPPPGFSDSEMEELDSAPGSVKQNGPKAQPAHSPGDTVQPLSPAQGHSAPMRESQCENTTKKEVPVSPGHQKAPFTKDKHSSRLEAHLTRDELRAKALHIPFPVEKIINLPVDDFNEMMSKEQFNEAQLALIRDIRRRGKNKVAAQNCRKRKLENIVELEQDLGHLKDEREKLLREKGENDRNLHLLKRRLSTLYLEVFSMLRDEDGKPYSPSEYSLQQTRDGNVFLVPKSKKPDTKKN
Summary of the method: (§1)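 Mixed cortical cultures (~40% astrocytes/60% neurons) from E15 ARE-hPAP reporter mice, hPAP driven by 51 bp rat NQO1 ARE promoter segment; 6 days in vitro, then compound in DMSO (0.1% final) for 48 h. Lysis in TMNC, endogenous phosphatase heat-inactivated in 200 mM DEA at 65 °C; CSPD chemiluminescence, hPAP-negative baseline subtracted; fold over vehicle, n = 5.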

[2] = biological target: T1, Nuclear factor erythroid 2-related factor 2 (Mus musculus); experiment: Activation of Nrf2/ARE in E15 stage mouse primary cortical neurons after 48 hrs by human placental alkaline phosphatase reporter gene assay; format: cell-based; details: Cerebral cortex neuron; summary of the method: as §1
Cerebral cortex neuron [3] = experiment: Neuroprotective activity against H2O2-induced toxicity in E15 stage mouse primary cortical neurons at 10 uM incubated for 48 hrs prior to H2O2-treatment measured after 24 hrs by MTS assay; format: functional, cell-based
Summary of the method: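 Cortical cultures pretreated 48 h with compound or vehicle, then exposed to increasing H2O2 concentrations for 24 h; viability by soluble MTS assay. n = 4 compound, n = 8 vehicle; one-way ANOVA with Newman-Keuls.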

[4] = biological target: T1, Nuclear factor erythroid 2-related factor 2 (Mus musculus); experiment: Induction of Nrf2/ARE-mediated GCLC gene expression in E15 stage mouse primary cortical neurons at 10 uM after 24 hrs by qPCR analysis; format: cell-based; details: Cerebral cortex neuron
Summary of the method: (§2)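 E15 ARE-hPAP mouse mixed cortical cultures treated 24 h with compound or vehicle; total RNA harvested for quantitative PCR, normalised to GAPDH, fold change vs vehicle; n = 8 treated, n = 4 vehicle.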

[5] = biological target: T1, Nuclear factor erythroid 2-related factor 2 (Mus musculus); experiment: Induction of Nrf2/ARE-mediated NQO1 gene expression in E15 stage mouse primary cortical neurons at 10 uM after 24 hrs by qPCR analysis; format: cell-based; details: Cerebral cortex neuron; summary of the method: as §2
[6] = biological target: T1, Nuclear factor erythroid 2-related factor 2 (Mus musculus); experiment: Activation of Nrf2/ARE in E15 stage mouse primary cortical neurons at 25 uM after 48 hrs by human placental alkaline phosphatase reporter gene assay relative to control; format: cell-based; details: Cerebral cortex neuron; summary of the method: as §1
Cerebral cortex neuron [7] = experiment: Neuroprotective activity against H2O2-induced oxidative stress in E15 stage mouse primary cortical neurons at 10 uM incubated for 48 hrs prior to H2O2-treatment measured after 24 hrs by TUNEL/DAPI staining-based microscopic analysis; format: functional, cell-based
Summary of the method: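 Cortical cultures pretreated 48 h with compound or vehicle, then 35 μM H2O2 for 24 h; fragmented DNA detected by TUNEL staining, nuclei counterstained with DAPI, imaged by photomicroscopy.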

[8] = Cytotoxicity against E15 stage mouse primary cortical neurons at 50 uM by MTS assay; format: cell-based; details: cerebral cortex neuron
Summary of the method: (§3)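 Mixed cortical cultures from E15 ARE-hPAP mice, 6 days in vitro (5% O2), exposed 48 h to compound in DMSO (0.1% final). Viability read by soluble MTS assay, normalised to vehicle as percent; mean ± SEM, n = 5, one-way ANOVA with Newman-Keuls.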

[9] = biological target: T1, Nuclear factor erythroid 2-related factor 2 (Mus musculus); experiment: Activation of Nrf2/ARE in E15 stage mouse primary cortical neurons at 50 uM after 48 hrs by human placental alkaline phosphatase reporter gene; format: cell-based; details: Cerebral cortex neuron; summary of the method: as §1
[10] = Cytotoxicity against E15 stage mouse primary cortical neurons at 25 uM by MTS assay; format: cell-based; details: cerebral cortex neuron; summary of the method: as §3
Cerebral cortex neuron [11] = experiment: Neuroprotective activity against H2O2-induced oxidative stress in E15 stage mouse primary cortical neurons at 20 uM incubated for 48 hrs prior to H2O2-treatment measured after 24 hrs by TUNEL/DAPI staining-based microscopic analysis; format: functional, cell-based
Summary of the method: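 Mixed cortical cultures (~40% astrocytes, 60% neurons) from E15 ARE-hPAP reporter mouse pups were pretreated with compound or vehicle for 48 h. They were then exposed to 35 μM H2O2 for a further 24 h. Fragmented DNA was stained by TUNEL and nuclei by DAPI, and both were imaged by photomicroscopy.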

Cerebral cortex neuron [12] = experiment: Neuroprotective activity against H2O2-induced toxicity in E15 stage mouse primary cortical neurons at 20 uM incubated for 48 hrs prior to H2O2-treatment measured after 24 hrs by MTS assay; format: functional, cell-based
Summary of the method: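 Mixed cortical cultures (~40% astrocytes, 60% neurons) from E15 ARE-hPAP reporter mouse pups were pretreated with compound or vehicle for 48 h. They were then challenged with increasing H2O2 concentrations for 24 h. Viability was read by soluble MTS assay. Mean ± SEM, n = 4 compound, n = 8 vehicle. One-way ANOVA with Newman-Keuls.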

[13] = biological target: T1, Nuclear factor erythroid 2-related factor 2 (Mus musculus); experiment: Induction of Nrf2/ARE-mediated GCLM gene expression in E15 stage mouse primary cortical neurons at 20 uM after 24 hrs by qPCR analysis; format: cell-based; details: Cerebral cortex neuron
Summary of the method: (§4)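 Mixed cortical cultures (~40% astrocytes, 60% neurons) from E15 ARE-hPAP reporter mouse pups, grown in Neurobasal/B27 medium at 37 °C under 5% O2, 5% CO2. Treated with compound or vehicle for 24 h. Total RNA used for quantitative PCR, normalised to GAPDH and expressed as fold change relative to vehicle. Mean ± SEM, n = 8 treated, n = 4 vehicle. One-way ANOVA with Newman-Keuls.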

[14] = biological target: T1, Nuclear factor erythroid 2-related factor 2 (Mus musculus); experiment: Induction of Nrf2/ARE-mediated NQO1 gene expression in E15 stage mouse primary cortical neurons at 20 uM after 24 hrs by qPCR analysis; format: cell-based; details: Cerebral cortex neuron; summary of the method: as §4
[15] = biological target: T1, Nuclear factor erythroid 2-related factor 2 (Mus musculus); experiment: Induction of Nrf2/ARE-mediated GCLC gene expression in E15 stage mouse primary cortical neurons at 20 uM after 24 hrs by qPCR analysis; format: cell-based; details: Cerebral cortex neuron; summary of the method: as §4

Row | Compound | Activity [1] | Activity [2] | Activity [8] | also measured
1 | CC(C)c1cc2c(c(O)c1O)[C@@]13CCCC(C)(C)[C@@H]1[C@H](OC3=O)[C@@H]2O | Active | Dose-dependent effect | – | –
2 | CC(C)c1cc2c(c(O)c1O)C1=C(CC2)C(C)(C)CCC1=O | Active | Dose-dependent effect | – | –
3 | CC(C)(C)c1cc(O)ccc1O | Active | – | – | –
4 | COc1c(C(C)C)cc2c(c1O)[C@@]1(C(=O)O)CCCC(C)(C)[C@@H]1CC2 | inactive | – | – | –
5 | CC(C)c1cc2c(c(O)c1O)[C@@]13CCCC(C)(C)[C@@H]1[C@H](OC3=O)[C@H]2O | Active | Dose-dependent effect | – | –
6 | CC(C)c1cc2c(c(O)c1O)[C@@]1(C=O)CCCC(C)(C)[C@@H]1CC2 [CARNOSALDEHYDE] | – | Dose-dependent effect | Toxic | Activity (Cerebral cortex neuron [3]): Active; Activity [4]: Active; Activity [5]: Active; fold change (FC) [6]: 50; Activity (Cerebral cortex neuron [7]): Active; Activity [9]: inactive; Activity [10]: Toxic
7 | CC(C)c1cc2c(c(O)c1O)[C@@]13CCCC(C)(C)[C@@H]1C[C@@H]2OC3=O [CARNOSOL] | – | Dose-dependent effect | Toxic | Activity (Cerebral cortex neuron [11]): Active; Activity (Cerebral cortex neuron [12]): Active; fold change (FC) [6]: 50; Activity [13]: Active; Activity [14]: Active; Activity [9]: inactive; Activity [15]: Active
8 | CC(C)c1cc2c(c(O)c1O)[C@@]1(C(=O)O)CCCC(C)(C)[C@@H]1CC2 [CARNOSIC ACID] | Active | Dose-dependent effect | Toxic | –
